Source: ChEMBL document CHEMBL4020833, “A Systematic Exploration of Macrocyclization in Apelin-13: Impact on Binding, Signaling, Stability, and Cardiovascular Effects” (J Med Chem, 2018)
Starred links: 1 amine or outer side, 2 acyl side, 3 side chain; linkers in the order of their positions; H or OH if unused. Positions of bridges follow the written chain, without caps; N, C: chain ends. Non-standard residues stand in square brackets, D forms with d. Residues, ends and D or L forms follow the SMILES beside them. X2 = N=C(N)NCCC[C@@H](C(=O)[*:2])N(CC=[*:3])[*:1]; X4 = O=C([C@H](CO)N(CC=[*:3])[*:1])[*:2]; AllylGly = C=CC[C@H](N)C(=O)O; pGlu = O=C1CC[C@@H](C(=O)O)N1; Nle = CCCC[C@H](N)C(=O)O

Columns and labels:
Apelin receptor [1] = molecular target: T1, Apelin receptor (Homo sapiens, UniProt P35414); test: Activity at human APJ receptor expressed in HEK293 cells assessed as dissociation of Galphai1 from Gbetagamma subunit after 5 mins by BRET assay; format: cell-based
T1 sequence (P35414 whole entry): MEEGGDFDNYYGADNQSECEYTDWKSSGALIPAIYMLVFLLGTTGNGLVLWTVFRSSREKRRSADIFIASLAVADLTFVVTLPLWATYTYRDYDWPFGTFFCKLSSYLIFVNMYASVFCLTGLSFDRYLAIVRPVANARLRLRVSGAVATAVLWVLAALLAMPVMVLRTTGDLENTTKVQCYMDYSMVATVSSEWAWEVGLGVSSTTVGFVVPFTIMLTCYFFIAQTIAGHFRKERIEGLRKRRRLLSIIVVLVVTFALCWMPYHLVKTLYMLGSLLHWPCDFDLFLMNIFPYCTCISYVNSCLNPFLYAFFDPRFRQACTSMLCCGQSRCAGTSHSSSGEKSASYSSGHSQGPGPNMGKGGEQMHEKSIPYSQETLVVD

[2] = Half life in rat plasma at 1 mM by UPLC-MS analysis; format: ADME, cell-free
Outline: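 Male rat plasma incubated with peptide at 37 °C for 2, 4, 7, 24 h (or 10, 20, 60, 120 min for short-lived peptides); quenched with acetonitrile-ethanol (1:1) plus nicotinamide internal standard, then UPLC-MS. Percent remaining fitted to exponential decay for half-life; means ± SEM of three independent experiments. 1 mM is the stock solution.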

Apelin receptor [3] = molecular target: T1, Apelin receptor; test: Activity at GFP10-tagged human APJ receptor expressed in HEK293 cells assessed as induction of RlucII-tagged beta-arrestin-2 recruitment after 30 mins by BRET assay; format: cell-based
Apelin receptor [4] = molecular target: T1, Apelin receptor; test: Displacement of [125I]-[Nle75, Tyr77] Pyr1-apelin-13 from YFP-tagged human APJ receptor expressed in HEK293 cell membranes after 1 hr by gamma-counting method

Row | EC50 (Apelin receptor [1]) [nM] | half-life at 1000 µM [2] [h] | EC50 (Apelin receptor [3]) [nM] | Ki (Apelin receptor [4]) [nM] | Compound
1 | 2 | 2.4 | 145 | 2.1 | C=CC[C@H](NC(=O)[C@@H]1CCCN1C(=O)[C@H](CCCC)NC(=O)[C@@H]1CCCN1C(=O)[C@H](CC=C)NC(=O)[C@H](CCCCN)NC(=O)[C@H](Cc1cnc[nH]1)NC(=O)[C@H](CO)NC(=O)[C@H](CC(C)C)NC(=O)[C@H](CCCNC(=N)N)NC(=O)[C@@H]1CCCN1C(=O)[C@H](CCCNC(=N)N)NC(=O)[C@@H]1CCC(=O)N1)C(=O)O ([pGlu]RPRLSHK[AllylGly]P[Nle]P[AllylGly]-OH)
2 | 20 | 6.6 | 400 | 1.4 | CC(C)C[C@H](NC(=O)[C@H](CCCNC(=N)N)NC(=O)[C@@H]1CCCN1C(=O)[C@H](CCCNC(=N)N)NC(=O)[C@@H]1CCC(=O)N1)C(=O)N[C@@H](CO)C(=O)N[C@H]1C/C=C\C[C@@H](C(=O)N2CCC[C@H]2C(=O)N[C@@H](Cc2ccccc2)C(=O)O)NC(=O)[C@@H]2CCCN2C(=O)CNC(=O)[C@H](CCCCN)NC1=O ([pGlu]RPRLS[AllylGly]KGP[AllylGly]PF-OH; staple (Z) 7-11)
3 | 19 | 7.7 | 512 | 9.1 | CCCC[C@H](NC(=O)[C@@H]1CCCN1C(=O)CNC(=O)[C@@H]1C/C=C\CN(C(=O)[C@@H]2CCCN2C(=O)[C@H](CCCNC(=N)N)NC(=O)[C@@H]2CCC(=O)N2)[C@@H](CCCNC(=N)N)C(=O)N[C@@H](CC(C)C)C(=O)N[C@@H](CO)C(=O)N[C@@H](Cc2cnc[nH]2)C(=O)N1)C(=O)N1CCC[C@H]1C(=O)N[C@@H](Cc1ccccc1)C(=O)O ([pGlu]RP[X2]LSH[AllylGly]GP[Nle]PF-OH; staple (Z) 4-8)
4 |  | > 24 |  | 188 | CCCC[C@H](NC(=O)[C@@H]1C/C=C\CN(C(=O)[C@H](CC(C)C)NC(=O)[C@H](CCCNC(=N)N)NC(=O)[C@@H]2CCCN2C(=O)[C@H](CCCNC(=N)N)NC(=O)[C@@H]2CCC(=O)N2)[C@@H](CO)C(=O)N[C@@H](Cc2cnc[nH]2)C(=O)N[C@@H](CCCCN)C(=O)NCC(=O)N1)C(=O)N1CCC[C@H]1C(=O)N[C@@H](Cc1ccccc1)C(=O)O ([pGlu]RPRL[X4]HKG[AllylGly][Nle]PF-OH; staple (Z) 6-10)
5 |  | 4.1 |  | 268 | CCCC[C@H](NC(=O)[C@@H]1C/C=C\C[C@H](NC(=O)[C@H](CC(C)C)NC(=O)[C@H](CCCNC(=N)N)NC(=O)[C@@H]2CCCN2C(=O)[C@H](CCCNC(=N)N)NC(=O)[C@@H]2CCC(=O)N2)C(=O)N[C@@H](Cc2cnc[nH]2)C(=O)N[C@@H](CCCCN)C(=O)NCC(=O)N1)C(=O)N1CCC[C@H]1C(=O)N[C@@H](Cc1ccccc1)C(=O)O ([pGlu]RPRL[AllylGly]HKG[AllylGly][Nle]PF-OH; staple (Z) 6-10)
6 |  | 0.7 |  | 509 | CCCC[C@H](NC(=O)[C@@H]1CCCN1C(=O)CNC(=O)[C@H](CCCCN)NC(=O)[C@H](Cc1cnc[nH]1)NC(=O)[C@@H]1C/C=C\C[C@H](NC(=O)[C@@H]2CCC(=O)N2)C(=O)N2CCC[C@H]2C(=O)N[C@@H](CCCNC(=N)N)C(=O)N[C@@H](CC(C)C)C(=O)N1)C(=O)N1CCC[C@H]1C(=O)N[C@@H](Cc1ccccc1)C(=O)O
7 | 9.2 |  | 274 | 1.9 | C=CC[C@H](NC(=O)[C@H](CO)NC(=O)[C@H](CC(C)C)NC(=O)[C@H](CCCNC(=N)N)NC(=O)[C@H](CC=C)NC(=O)[C@H](CCCNC(=N)N)NC(=O)[C@@H]1CCC(=O)N1)C(=O)N[C@@H](CCCCN)C(=O)NCC(=O)N1CCC[C@H]1C(=O)N[C@@H](CCCC)C(=O)N1CCC[C@H]1C(=O)N[C@@H](Cc1ccccc1)C(=O)O
8 | 1 |  | 42 | 0.3 | C=CC[C@H](NC(=O)[C@H](CO)NC(=O)[C@H](CC(C)C)NC(=O)[C@H](CCCNC(=N)N)NC(=O)[C@@H]1CCCN1C(=O)[C@H](CCCNC(=N)N)NC(=O)[C@@H]1CCC(=O)N1)C(=O)N[C@@H](CCCCN)C(=O)NCC(=O)N1CCC[C@H]1C(=O)N[C@@H](CC=C)C(=O)N1CCC[C@H]1C(=O)N[C@@H](Cc1ccccc1)C(=O)O ([pGlu]RPRLS[AllylGly]KGP[AllylGly]PF-OH)
